# KLF5 inhibitor – inhibitors of KLF5 expression; 290,000 compounds, 0.23% hits; DLD-1 KLF5 promoter-luciferase reporter, luminescence; inhibition, % at 5 µM;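 active = inhibition above a per-plate limit of that plate's mean compound inhibition plus 3 SD, cut at about 60% in these data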;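 also: 0% = DMSO wells and 100% = LY294002 at 200 µM; higher means less KLF5 promoter-driven luciferase light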
# BaF3 parental – parental Ba/F3 viability inhibition as JAK2V617F counter-screen | CellTiter-Glo ATP luminescence | inhibition, % at 5.6 µM | 220,000 compounds, 1.1% hits | AID 1486;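 active = inhibition above a per-campaign cutoff, the mean inhibition of all tested compounds plus 3 SD, cut at about 27% in these data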;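 also: 0% = DMSO wells and 100% = JAK Inhibitor I control wells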
# IEC-6 tox – counter-screen for KLF5 inhibitors: cytotoxicity in IEC-6 cells | IEC-6 cytotoxicity, luminescence viability | inhibition, % at 5 µM | 290,000 compounds, 0.78% hits | AID 1825; in the data active = inhibition above about 22%;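 also: 0% = plate median of test compound wells and 100% = cytotoxic reference compound wells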
# MT stabilize HCS – stabilizes microtubules in HeLa cells. HeLa tubulin immunostaining HCS, 24 h; share of cells brighter than vehicle mean+2SD. AID 2205. % tubulin-high responders, % at 10 µM. 200,000 compounds, 0.83% hits;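 active = plate Z-score above 3 for both tubulin-high and condensed-nucleus cell shares, with cell loss under 80%, at 10 µM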;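 also: anti alpha tubulin signal scored within the nucleus-defined area of each cell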
# Ba/F3 V617F tox – lowers viability of Ba/F3 cells expressing EpoR and JAK2V617F | AID 1446 | 220,000 compounds, 1.1% hits | inhibition, % at 5.6 µM | ATP luminescence;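 active = inhibition above the campaign mean plus 3 SD over all tested compounds, cut at about 24% in these data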;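 also: cytokine-independent growth of Ba/F3 cells driven by EpoR plus mutant JAK2; 0% = DMSO-treated cells and 100% = JAK inhibitor I control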
# b-catenin transl – alters nuclear translocation of beta-catenin in HeLa cells; immunofluorescence imaging; nuclear translocation activity, % at 5 µM; 190,000 compounds, 0.3% hits; AID 1665;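 active = nuclear translocation activity above 50% at 5 µM, with a well cell count of 50 or more; inconclusive = wells under 50 cells across six images, flagged as toxic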;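 also: per-cell ratio of nuclear to cytoplasmic median beta-catenin stain intensity; plate controls were DMSO negative control for no effect and GSK-3 inhibitor IX positive control for full effect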
#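 System: Human HeLa cells, endogenous beta-catenin | Compound dosing: 5 µM primary, 0.02–20 µM confirmation | Timing: 24 h compound exposure at 37°C, 5% CO2 | Measured by: Fluorescence imaging of beta-catenin antibody stain plus DAPI | Read-out basis: % activation of per-cell nuclear versus cytoplasmic median beta-catenin signal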
# The depositor's hits bear a star; ? = inconclusive; . = no result shown. Compounds with a hit are over-represented: about 2.1% of the library has one in this group of screens.
SMILES,KLF5 inhibitor,BaF3 parental,IEC-6 tox,MT stabilize HCS,Ba/F3 V617F tox,b-catenin transl
COc1ccc(N(C)S(=O)(=O)c2cccc3cccnc23)c(OC)c1,-3,7,2,55*,-2,56*
N#CC1=C(N)Oc2ccc3ccc(O)cc3c2C1c1ccsc1 (configuration not stated),5,7,-4,19,2,0
COc1cc2ncnc(NCc3ccc(C)o3)c2cc1OC,-9,3,10,4,1,-1
COc1ccc(-c2cc(CS(=O)(=O)c3ccccc3)on2)cc1,-122,14,-2,3,2,-6
O=C(Nc1cccc(Cl)c1)C1COc2ccccc2O1 (configuration not stated),7,.,-1,.,.,.
COc1ccc(Br)cc1CN1CCN(C(=O)c2cccc(F)c2)CC1,10,.,6,.,.,.
CCOC(=O)C(=Cc1cc(=O)c(OC)co1)C(=O)OCC,-27,0,1,25*,0,0
Nc1cccc(CCc2nc3cc4ccccc4cc3[nH]2)c1,-49,51*,49*,18,88*,81*
COc1cc(CN2CCN(c3cccc(Cl)c3)CC2)cc(OC)c1OC,-7,7,20,46*,3,-2
CCOC(=O)C1C(c2cccs2)NC(=O)NC1(O)C(F)(F)F (configuration not stated),-11,1,-2,2,-3,-1
Cc1ccc(-c2c[n+]3c(n2-c2ccccc2)SCC3)cc1,0,64*,11,.,79*,3
CC1CCCN(S(=O)(=O)c2ccc(NC(=O)CNC3CCCC3)cc2)C1 (configuration not stated),-7,.,3,.,.,.
Cc1noc(C)c1COc1cccc(C(=O)NCCc2c[nH]c3ccccc23)c1,-10,8,20,24*,1,-1
COc1cccc(C(=O)N/N=C/C(Br)=C/c2ccccc2)c1,-46,3,10,23*,-2,60*
Cc1sc2ncnc(N3CCCCC3)c2c1C,-6,3,-2,2,0,-2
Cc1ccccc1C(=O)NC(CC(C)C)C(=O)OCC(=O)c1c(N)n(C)c(=O)n(C)c1=O (configuration not stated),-6,7,-5,2,0,1
CCCn1c(-c2ccc(OC)cc2)nc2ccccc21,-3,52*,3,1,40*,0
CC(C)Cc1ccc(C(C)C(=O)Nc2ccccc2O)cc1 (configuration not stated),5,38*,-2,.,11,0
Oc1ccc(N=Nc2ccc3c(c2)OCCO3)c2ncccc12,40,67*,3,.,92*,-4
Cc1onc(-c2ccccc2Cl)c1C(=O)N1CCN(C=O)CC1,-13,.,-1,.,.,.
O=C(Nc1ccccc1)c1nn(-c2ccccc2)c(=O)cc1C(F)(F)F,-31,-3,1,16*,-7,1
COC(=O)c1sc2ccccc2c1-n1cccc1C(=O)C(=O)Nc1ccc(OC)cc1,-34,-1,2,22*,-2,.
COc1ccc(CC2(CO)CCN(CC3=Cc4cc(Cl)ccc4OC3)CC2)cc1,-12,39*,-1,2,37*,1
Cc1ccc(NC(=O)C[n+]2cc(-c3ccccc3)n3c2CCC3)c(C)c1,-13,0,-8,.,-6,0
CC(C)(C)c1ccc(CSc2nnc(-c3ccccn3)n2Cc2ccco2)cc1,-30,6,-2,1,-1,-1
SMILES,KLF5 inhibitor,BaF3 parental,IEC-6 tox,MT stabilize HCS,Ba/F3 V617F tox,b-catenin transl
CCS(=O)(=O)Nc1ccc(C2=NN(C(=S)Nc3ccccc3)C(c3ccco3)C2)cc1 (configuration not stated),-31,3,-6,22*,-3,0
CCOc1ccc(N(CC(=O)Nc2ccccc2C)S(=O)(=O)c2c(C)noc2C)cc1,28,54*,63*,15*,78*,68*
COc1cc(S(=O)(=O)NCCCn2ccnc2)ccc1Cl,-9,.,-8,.,.,.
COc1ccccc1N1CCN(C(=O)c2ccc(Cn3c(=O)[nH]c4ccsc4c3=O)cc2)CC1,-20,5,3,.,0,-1
O=C1CCC(CCC(=O)N2CCCC(C(=O)c3ccc4c5c(cccc35)CC4)C2)=NN1 (configuration not stated),-15,1,0,4,0,-1
COc1ccc(CCNS(=O)(=O)c2ccc(N3CCCC3=O)cc2)cc1,-42,3,-2,3,-3,.
